# Published values of several laboratories.
# Protocols differ between the studies behind these lines.
# Target: Fibroblast growth factor receptor 4 (FGFR4, Homo sapiens, UniProt P22455)
SMILES,observed,mode,method,tested at,quantity,value
COc1cc(Nc2ncc(F)c(Nc3ccc4c(n3)NC(=O)C(C)(C)O4)n2)cc(OC)c1OC,binding,,competition with immobilised ligand,10 µM,inhibition,97%
Cn1cncc1[C@](O)(COc1ccc(C#N)cc1-c1ccc(OC(F)(F)F)cc1)c1ccc(C#N)cc1,cell-free assay,,competition with immobilised ligand,1 µM,remaining binding,100%
COc1ncccc1-c1cnn2ccc(N3CCN(C(=O)OC(C)C)CC3)nc12,binding,,competition with immobilised ligand,1 µM,remaining binding,60%
Nc1ncc(-c2nc(N3CCOCC3)nc(N3CCOCC3)n2)c(C(F)F)n1,cell-free assay,,competition with immobilised ligand,10 µM,remaining binding,100%
N#CC1(c2ccccn2)CCN(Cc2cc(C(=O)O)c(=O)n3ccccc23)CC1,cell-free assay,,competition with immobilised ligand,1 µM,remaining binding,100%
C#Cc1n[nH]c2c(-c3cn([C@@H](C)c4ccccc4)c(=O)[nH]c3=O)cc(F)cc12,enzyme activity,inhibitor,,0.1 µM,inhibition,0%
Cn1cc(-c2cc(F)cc(N3CCn4c(cc5c4CCCC5)C3=O)c2CO)cc(Nc2ccc(N3CCN(C4COC4)CC3)cn2)c1=O,enzyme activity,inhibitor,,0.1 µM,inhibition,2%
C#Cc1n[nH]c2c(-c3cn([C@@H](C)c4ccccn4)c(=O)[nH]c3=O)cc(F)cc12,enzyme activity,inhibitor,,0.1 µM,inhibition,7.2%
COCc1c(-c2cc3cc(C)cc(OC)c3s2)c2c(N)ncnn2c1CN1CCNC(=O)C1,cell-free assay,,competition with immobilised ligand,1 µM,inhibition,99.9%
CC(C)(C)c1cc(C=C(C#N)C#N)cc(Br)c1O,enzyme activity,inhibitor,,0.5 µM,remaining activity,98%
Cc1nn(C)cc1-c1nc2c(N3CCN(Cc4ccc(Cl)cc4)CC3)c(Cl)cnc2[nH]1,binding,,competition with immobilised ligand,1 µM,remaining binding,68%
O=c1[nH]c2ccccc2n1C1CCN(Cc2ccc(-c3[nH]c4cc5ncnc5cc4nc3-c3ccccc3)cc2)CC1,cell-free assay,,,0.5 µM,remaining signal,97.2%
Cn1cc(-c2cccc(N3CCc4c(sc5c4CC(C)(C)C5)C3=O)c2CO)cc(Nc2ccncn2)c1=O,enzyme activity,inhibitor,,1 µM,inhibition,-2%
